The source of these data is ChEMBL document CHEMBL1123507, “Antipicornavirus activity of substituted phenoxybenzenes and phenoxypyridines” (J Med Chem, 1986).

SMILES strings stand for the structures. In brackets after ≈: the same amount, converted by molar mass.

Data set [1] concerns Coxsackievirus. Description: Lowest concentration to reduce viral effect by 50% or more against coxsackie virus A21. It counts as functional. An outline of the steps:
(§1)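 HeLa monolayers were seeded at (1.0-1.3) × 10^5 cells/well, grown 24 h at 36 °C in 5% CO2 to 60–75% cover, then refed with maintenance medium (1-2% heat-inactivated FCS) containing two-fold serial compound dilutions made from a 200 μg/mL stock in Me2SO/medium, with final Me2SO ≤0.1%. Cells were challenged with 10-100 TCID50 virus, and CPE was read microscopically at 48 and 72 h. MIC50 was the lowest concentration giving ≥50% CPE reduction versus virus control. Cytotoxicity was the lowest concentration causing cell death, a growth change or a morphology change in uninfected cultures.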

Data set [2] has as its system Enterovirus. Description: Ratio of the MIC50 of 6-(4-Nitro-phenoxy)-nicotinonitrile compared to compound obtained in the same test for Rhinovirus (RV)-2. It counts as functional. In short, it runs like this:
(§2)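 Relative activity was calculated as the MIC50 of the positive control 5-cyano-2-(4-nitrophenoxy)pyridine divided by the MIC50 of the test compound. Both were measured in parallel in the same HeLa CPE test (48/72 h microscopic reading) against RV-1A, RV-2 or coxsackievirus A21.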

Data set [3] concerns Enterovirus. In words: Ratio of the MIC50 of 6-(4-Nitro-phenoxy)-nicotinonitrile compared to compound obtained in the same test for Rhinovirus (RV)-1A. Type of data set: functional. An outline of the steps: as §2
Data set [4] relates to Enterovirus. Description: Lowest concentration to reduce viral effect by 50% or more against Rhinovirus (RV)-2. It counts as functional. In short, it runs like this: as §1
A further data set relates to HeLa. In words: Cytotoxicity concentration in HeLa cells. The note with it: human. Type of data set: cell-based. An outline of the steps:
as §1

Data set [5] has as its system Enterovirus. In words: Lowest concentration to reduce viral effect by 50% or more against Rhinovirus (RV)-1A. Type of data set: functional. In short, it runs like this: as §1
Data set [6] deals with Coxsackievirus. In words: Ratio of the MIC50 of 6-(4-Nitro-phenoxy)-nicotinonitrile compared to compound obtained in the same test for coxsackie A21. It counts as functional. In short, it runs like this:
as §2

`N#Cc1cc([N+](=O)[O-])ccc1Oc1ccc(Br)cc1`: the MIC50 worked out at 7.8 µM (≈ 2.49 µg/mL) in the data set with Coxsackievirus [1], 3.8 µM (≈ 1.21 µg/mL) against Enterovirus [4] and 3.8 µM (≈ 1.21 µg/mL) with Enterovirus [5]. Moreover, the Relative activity with Enterovirus [2] came to 6.8; in the data set on Enterovirus [3] it was 6.8; in the data set on Coxsackievirus [6], 3.3. Also, the Toxicity in the data set on HeLa was above 313 µM.
For `Cc1ccc(Oc2ccc(S(C)(=O)=O)cc2)cc1`, the MIC50 with Coxsackievirus [1] came out at 25.4 µM (≈ 6.66 µg/mL); in the data set on Enterovirus [4] it was 25.4 µM (≈ 6.66 µg/mL); against Enterovirus [5], 50.8 µM (≈ 13.3 µg/mL). Also, the Relative activity in the data set on Enterovirus [2] is reported as 1; in the data set on Enterovirus [3], 0.51; in the data set on Coxsackievirus [6] it was 1. The Toxicity with HeLa is 203 µM.
With `COc1ccc(Oc2ccc([N+](=O)[O-])cc2C#N)cc1`, the results for the MIC50 in the data set on Coxsackievirus [1], against Enterovirus [4] and in the data set on Enterovirus [5] were 5.7 µM (≈ 1.54 µg/mL), 11.6 µM (≈ 3.13 µg/mL) and 46.3 µM (≈ 12.5 µg/mL), respectively. Moreover, the Relative activity with Enterovirus [2] stood at 2.2; with Enterovirus [3], 0.56; in the data set with Coxsackievirus [6] it was 2.2. The Toxicity in the data set on HeLa was 93 µM.
In the case of `Clc1ccc(Oc2ccc(Br)cn2)cc1Cl`, the MIC50 against Coxsackievirus [1] stood at 4 µM (≈ 1.28 µg/mL); with Enterovirus [4] it was 16 µM (≈ 5.1 µg/mL); against Enterovirus [5] it was 4 µM (≈ 1.28 µg/mL). Further, the Relative activity in the data set on Enterovirus [2] stood at 1.6; with Enterovirus [3], 6.5; with Coxsackievirus [6] it was 6.5. Also, the Toxicity in the data set on HeLa came to 78 µM.
Regarding `N#Cc1cc([N+](=O)[O-])ccc1Oc1ccc(C(F)(F)F)cc1`, the MIC50 came out at 2 µM (≈ 0.616 µg/mL) against Coxsackievirus [1], 1 µM (≈ 0.308 µg/mL) against Enterovirus [4] and 10 µM (≈ 3.08 µg/mL) in the data set on Enterovirus [5]. Besides, the Relative activity with Enterovirus [2] came out at 13; with Enterovirus [3] it was 1.3; in the data set with Coxsackievirus [6], 13. Besides, in the data set on HeLa, the Toxicity was 162 µM.
On to `CSc1ccc(Oc2ccc(Cl)c(Cl)c2)nc1`, for which the values for the MIC50 against Coxsackievirus [1], in the data set with Enterovirus [4] and against Enterovirus [5] were 9 µM (≈ 2.58 µg/mL), 9 µM (≈ 2.58 µg/mL) and 4 µM (≈ 1.14 µg/mL), respectively. Moreover, the Relative activity with Enterovirus [2] turned out to be 5.8; with Enterovirus [3], 6.5; in the data set with Coxsackievirus [6], 4.6. For the same compound, in the data set with HeLa, the Toxicity turned out to be 87 µM.
With `N#Cc1ccc(Oc2ccc(Cl)cc2)nc1`, the MIC50 against Coxsackievirus [1], in the data set on Enterovirus [4] and against Enterovirus [5] was 54 µM (≈ 12.5 µg/mL) in each case. Besides, the Relative activity in the data set on Enterovirus [2] was 2; with Enterovirus [3] it was 1.9; in the data set on Coxsackievirus [6], 0.48. Also, in the data set with HeLa, the Toxicity was above 433 µM.
For the compound `CS(=O)(=O)c1ccc(Oc2ccc(Cl)cc2)cc1`, the MIC50 with Coxsackievirus [1] was 2.2 µM (≈ 0.622 µg/mL); against Enterovirus [4], 4.4 µM (≈ 1.24 µg/mL); in the data set on Enterovirus [5], 4.4 µM (≈ 1.24 µg/mL). In addition, the Relative activity amounted to 5.9 with Enterovirus [2], 11.8 in the data set with Enterovirus [3] and 11.8 in the data set with Coxsackievirus [6]. Moreover, the Toxicity in the data set on HeLa was found to be 44 µM.
Turning to `N#Cc1cccnc1Oc1ccc(Cl)c(Cl)c1`, the MIC50 turned out to be 12 µM (≈ 3.18 µg/mL) in the data set on Coxsackievirus [1], 24 µM (≈ 6.36 µg/mL) in the data set on Enterovirus [4] and 47 µM (≈ 12.5 µg/mL) in the data set on Enterovirus [5]. In addition, the Relative activity in the data set on Enterovirus [2] is given as 1.1; in the data set with Enterovirus [3], 0.55; in the data set on Coxsackievirus [6], 1.1. For the same compound, the Toxicity with HeLa is above 189 µM.
As for `CS(=O)(=O)c1cccc(Oc2ccc(Cl)c(Cl)c2)n1`, the MIC50 worked out at 157 µM (≈ 50 µg/mL) against Coxsackievirus [1], 39 µM (≈ 12.4 µg/mL) in the data set on Enterovirus [4] and 10 µM (≈ 3.18 µg/mL) with Enterovirus [5]. For the same compound, the Relative activity with Enterovirus [2] turned out to be 0.66; in the data set on Enterovirus [3], 2.6. The Toxicity in the data set on HeLa worked out at 157 µM.
As to `N#Cc1cc([N+](=O)[O-])ccc1Oc1ccccc1Br`, the MIC50 came out at 0.41 µM (≈ 0.131 µg/mL) against Coxsackievirus [1], 0.94 µM (≈ 0.3 µg/mL) against Enterovirus [4] and 1.6 µM (≈ 0.511 µg/mL) against Enterovirus [5]. The Relative activity with Enterovirus [2] is 11.1; in the data set on Enterovirus [3] it was 12.9; in the data set on Coxsackievirus [6], 3.3. Further, the Toxicity in the data set on HeLa is above 31 µM.
In the case of `N#Cc1ccc(Oc2ccc(Cl)c(Cl)c2)nc1`, the results for the MIC50 against Coxsackievirus [1], in the data set with Enterovirus [4] and against Enterovirus [5] were 2 µM (≈ 0.53 µg/mL), 19 µM (≈ 5.04 µg/mL) and 5 µM (≈ 1.33 µg/mL), respectively. Further, the Relative activity amounted to 2.7 in the data set on Enterovirus [2], 4.1 in the data set on Enterovirus [3] and 13 in the data set on Coxsackievirus [6]. In the data set with HeLa, the Toxicity was determined as 377 µM.
On to `N#Cc1cc([N+](=O)[O-])ccc1Oc1cccc(Cl)c1Cl`, for which the MIC50 is 8.1 µM (≈ 2.5 µg/mL) in the data set on Coxsackievirus [1], 0.26 µM (≈ 0.0804 µg/mL) with Enterovirus [4] and 0.52 µM (≈ 0.161 µg/mL) with Enterovirus [5]. The Relative activity in the data set with Enterovirus [2] is listed as 50; in the data set on Enterovirus [3], 25; in the data set with Coxsackievirus [6], 3.2. For the same compound, the Toxicity with HeLa was above 65 µM.
Take `COc1cccc(Oc2ccc([N+](=O)[O-])cc2C#N)c1`: the MIC50 amounted to 4.6 µM (≈ 1.24 µg/mL) in the data set on Coxsackievirus [1], 9.3 µM (≈ 2.51 µg/mL) in the data set on Enterovirus [4] and 23 µM (≈ 6.22 µg/mL) with Enterovirus [5]. Besides, the Relative activity in the data set on Enterovirus [2] was found to be 1.4; in the data set on Enterovirus [3], 1.1; in the data set with Coxsackievirus [6], 2.8. The compound also yielded a Toxicity in the data set with HeLa above 185 µM.
For the compound `N#Cc1cc([N+](=O)[O-])ccc1Oc1cc(Cl)cc(Cl)c1`, the MIC50 against Coxsackievirus [1] was determined as 16.2 µM (≈ 5.01 µg/mL); with Enterovirus [4], 8.1 µM (≈ 2.5 µg/mL); in the data set on Enterovirus [5], 16.2 µM (≈ 5.01 µg/mL). The results for the Relative activity in the data set on Enterovirus [2], with Enterovirus [3] and in the data set with Coxsackievirus [6] were 1.6, 1.6 and 0.8, respectively. For the same compound, the Toxicity with HeLa is above 65 µM.
Turning to `N#Cc1ccc(Oc2ccc(Cl)c(Cl)c2)cc1`, the MIC50 in the data set with Coxsackievirus [1] came out at 2.3 µM (≈ 0.607 µg/mL); against Enterovirus [4] it was 9.5 µM (≈ 2.51 µg/mL); in the data set on Enterovirus [5], 9.5 µM (≈ 2.51 µg/mL). Moreover, the Relative activity in the data set on Enterovirus [2] was determined as 2.7; in the data set with Enterovirus [3], 2.7; in the data set with Coxsackievirus [6] it was 11.3. In addition, in the data set on HeLa, the Toxicity was determined as 24 µM.
As to `N#Cc1ccc(Oc2ccc([N+](=O)[O-])cc2C#N)cc1`, the results for the MIC50 with Coxsackievirus [1], with Enterovirus [4] and against Enterovirus [5] were 18.9 µM (≈ 5.01 µg/mL), 9.4 µM (≈ 2.49 µg/mL) and 9.4 µM (≈ 2.49 µg/mL), respectively. The Relative activity in the data set with Enterovirus [2] came to 1.1; with Enterovirus [3], 2.2; in the data set with Coxsackievirus [6], 0.33. In addition, the Toxicity with HeLa is above 38 µM.
With `N#Cc1ccnc(Oc2ccc(Cl)c(Cl)c2)c1`, the figures for the MIC50 against Coxsackievirus [1], against Enterovirus [4] and in the data set on Enterovirus [5] were 12 µM (≈ 3.18 µg/mL), 12 µM (≈ 3.18 µg/mL) and 24 µM (≈ 6.36 µg/mL), respectively. In addition, the Relative activity is 2.2 with Enterovirus [2], 1.1 in the data set with Enterovirus [3] and 1.1 in the data set with Coxsackievirus [6]. The Toxicity in the data set on HeLa is above 189 µM.
Consider `Cc1ccc(Oc2ccc([N+](=O)[O-])cc2C#N)cc1`, for which the MIC50 in the data set on Coxsackievirus [1] worked out at 2.4 µM (≈ 0.61 µg/mL); against Enterovirus [4] it was 5.1 µM (≈ 1.3 µg/mL); against Enterovirus [5], 5.1 µM (≈ 1.3 µg/mL). Moreover, the Relative activity with Enterovirus [2] worked out at 2; in the data set on Enterovirus [3] it was 4.1; with Coxsackievirus [6], 2.2. In addition, the Toxicity in the data set on HeLa was determined as 39 µM.
In the case of `COc1ccc(Oc2ccc(S(C)(=O)=O)cc2)cc1`, the MIC50 amounted to 90 µM (≈ 25 µg/mL) in the data set with Coxsackievirus [1], 45 µM (≈ 12.5 µg/mL) in the data set on Enterovirus [4] and 22.5 µM (≈ 6.26 µg/mL) with Enterovirus [5]. For the same compound, the figures for the Relative activity with Enterovirus [2], with Enterovirus [3] and with Coxsackievirus [6] were 0.58, 0.58 and 0.29, respectively. Moreover, the Toxicity in the data set with HeLa is above 180 µM.
With `CC(=O)Nc1ccc(Oc2ccc(Cl)c(Cl)c2)c(C#N)c1`, the MIC50 against Coxsackievirus [1] was 15.6 µM (≈ 5.01 µg/mL); against Enterovirus [4] it was 3.7 µM (≈ 1.19 µg/mL); in the data set on Enterovirus [5], 3.7 µM (≈ 1.19 µg/mL). Also, the Relative activity with Enterovirus [2] is recorded as 3.5; in the data set with Enterovirus [3] it was 3.5; in the data set on Coxsackievirus [6] it was 1.7. This compound also registered a Toxicity in the data set with HeLa of 62 µM.
